The test system of assay [1] is PBMC. Description: Induction of IL6 production in human PBMC at 1 ug/ml after 48 hrs by ELISA. Type of assay: functional. A digest of the protocol: (§1)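 PBMCs were isolated from heparinized venous blood by Ficoll-Hypaque density gradient centrifugation. Cells were cultured at 1 × 10^6/mL in RPMI 1640 with 10% fetal calf serum, with or without compound at 1 or 10 µg/mL, for 48 h at 37 °C. Cytokines in the culture supernatants were measured by commercial ELISA kits.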
Background: ELISA stands for enzyme-linked immunosorbent assay.

Assay [2] relates to PBMC. Put plainly: Induction of IL6 production in human PBMC at 10 ug/ml after 48 hrs by ELISA. Type of assay: functional. In outline: as §1
For assay [3], the system named is PBMC. Put plainly: Induction of IL12 production in human PBMC at 1 ug/ml after 48 hrs by ELISA. Type of assay: functional. In outline: as §1
Assay [4] concerns PBMC. Put plainly: Induction of IL12 production in human PBMC at 10 ug/ml after 48 hrs by ELISA. Type of assay: functional. A digest of the protocol: as §1
In assay [5] the test system is PBMC. Description: Induction of TNFalpha production in human PBMC at 1 ug/ml after 48 hrs by ELISA. Type of assay: functional. In outline:
as §1

In assay [6] the test system is PBMC. Put plainly: Induction of TNFalpha production in human PBMC at 10 ug/ml after 48 hrs by ELISA. Type of assay: functional. A digest of the protocol:
as §1

In assay [7] the test system is PBMC. Put plainly: Induction of IFN-gamma production in human PBMC at 1 ug/ml after 48 hrs by ELISA. Type of assay: functional, cell-based. In outline: as §1
Assay [8] concerns PBMC. Description: Induction of IFN-gamma production in human PBMC at 10 ug/ml after 48 hrs by ELISA. Type of assay: functional, cell-based. A digest of the protocol: as §1
The subject of assay [9] is PBMC. Put plainly: Induction of IL4 production in human PBMC at 1 ug/ml after 48 hrs by ELISA. Type of assay: functional, cell-based. In outline: as §1
The subject of assay [10] is PBMC. Description: Induction of IL4 production in human PBMC at 10 ug/ml after 48 hrs by ELISA. Type of assay: functional, cell-based. A digest of the protocol: as §1
The subject of assay [11] is PBMC. Put plainly: Induction of IL10 production in human PBMC at 1 ug/ml after 48 hrs by ELISA. Type of assay: functional, cell-based. A digest of the protocol:
as §1

Assay [12] relates to PBMC. Description: Induction of IL10 production in human PBMC at 10 ug/ml after 48 hrs by ELISA. Type of assay: functional, cell-based. In outline:
as §1

Each structure is given as a SMILES string. Calls of active or inactive are those of the source. No cut-off for these calls is given here.

Turning to `CC(=O)O[C@@H]1[C@@H]2[C@@H](OC(C)=O)[C@@]34O[C@@]2(C)COC(=O)c2cccnc2C(C)C(C)C(=O)O[C@@H]([C@H](O)[C@H](OC(C)=O)[C@@]3(COC(=O)c2ccccc2)[C@@H]1OC(C)=O)[C@]4(C)O` (stereo not given in full), the Activity is 136.1 pg/mL in the assay on PBMC [1]; 110.1 pg/mL in the assay on PBMC [2]; <7.8 pg/mL in the assay with PBMC [3]; <7.8 pg/mL in the assay on PBMC [4]; <7.8 pg/mL with PBMC [5]; <7.8 pg/mL in the assay on PBMC [6]. Also, the result in the assay with PBMC [7], in the assay with PBMC [8], in the assay with PBMC [9], with PBMC [10], with PBMC [11] and in the assay on PBMC [12] was inactive.

Take `C[C@H]1[C@H](C)CC[C@]2(CO)CC[C@]3(C)C(=CC[C@@H]4[C@@]5(C)CC[C@H](OC(=O)/C=C/c6ccc(O)c(O)c6)C(C)(C)[C@@H]5CC[C@]43C)[C@H]12`: the Activity in the assay with PBMC [1] is 28.5 pg/mL; in the assay with PBMC [2] it was 607.1 pg/mL; in the assay on PBMC [3], <7.8 pg/mL; with PBMC [4] it was <7.8 pg/mL; with PBMC [5], <7.8 pg/mL; with PBMC [6], 27.9 pg/mL. For the same compound, the outcome in the assay with PBMC [7], in the assay on PBMC [8], in the assay with PBMC [9], in the assay with PBMC [10], in the assay on PBMC [11] and in the assay with PBMC [12] was inactive.

Consider `CC1(C)[C@H](O)CC[C@]2(C)[C@H]3CC=C4[C@@H]5C[C@](C)(C(=O)O)C[C@@H](O)[C@]5(C)CC[C@@]4(C)[C@]3(C)CC[C@@H]12`, for which the Activity in the assay with PBMC [1] is 32.2 pg/mL; with PBMC [2] it was 16.2 pg/mL; with PBMC [3], <7.8 pg/mL; in the assay with PBMC [4] it was <7.8 pg/mL; with PBMC [5], <7.8 pg/mL; with PBMC [6], <7.8 pg/mL. Besides, the outcome in the assay with PBMC [7], with PBMC [8], with PBMC [9], in the assay on PBMC [10], in the assay on PBMC [11] and with PBMC [12] was inactive.

In the case of `CC1(C)[C@@H](O)CC[C@]2(C)[C@H]3CC=C4[C@H]5C[C@](C)(C(=O)O)C[C@@H](O)[C@]5(C)CC[C@@]4(C)[C@]3(C)CC[C@@H]12`, the Activity in the assay on PBMC [1] was 57.5 pg/mL; with PBMC [2], 297.6 pg/mL; in the assay with PBMC [3] it was <7.8 pg/mL; in the assay with PBMC [4] it was <7.8 pg/mL; in the assay with PBMC [5], <7.8 pg/mL; in the assay on PBMC [6], <7.8 pg/mL. Also, the result with PBMC [7], with PBMC [8], in the assay on PBMC [9], in the assay with PBMC [10], with PBMC [11] and with PBMC [12] was inactive.

Consider `COc1c(O)cc([C@H]2Oc3cc(O)cc(O)c3C(=O)[C@H]2O)cc1O`, for which the Activity was 279.4 pg/mL with PBMC [1]; 470.4 pg/mL with PBMC [2]; <7.8 pg/mL in the assay on PBMC [3]; <7.8 pg/mL in the assay on PBMC [4]; <7.8 pg/mL with PBMC [5]; <7.8 pg/mL in the assay on PBMC [6]. The result with PBMC [7], in the assay on PBMC [8], in the assay with PBMC [9], with PBMC [10], in the assay with PBMC [11] and in the assay with PBMC [12] was inactive.

As for `COc1c(O)cc([C@H]2Oc3cc(O)cc(O)c3C[C@H]2O)cc1O`, the Activity in the assay on PBMC [1] was <7.8 pg/mL; in the assay on PBMC [2], 662.9 pg/mL; in the assay on PBMC [3], <7.8 pg/mL; in the assay with PBMC [4], <7.8 pg/mL; with PBMC [5] it was <7.8 pg/mL; with PBMC [6], <7.8 pg/mL. Further, the result with PBMC [7], in the assay on PBMC [8], in the assay with PBMC [9], with PBMC [10], in the assay with PBMC [11] and in the assay on PBMC [12] was inactive.

For `COc1ccc([C@H]2Oc3cc(O)cc(O)c3C[C@H]2O)cc1OC`, the Activity with PBMC [1] is 473.4 pg/mL; in the assay with PBMC [2], 198.6 pg/mL; in the assay on PBMC [3] it was <7.8 pg/mL; with PBMC [4], <7.8 pg/mL; in the assay with PBMC [5] it was <7.8 pg/mL; in the assay on PBMC [6], <7.8 pg/mL. Moreover, the outcome in the assay with PBMC [7], in the assay with PBMC [8], with PBMC [9], with PBMC [10], in the assay with PBMC [11] and with PBMC [12] was inactive.

In the case of `COc1ccc(C(=O)O[C@@H]2C[C@](C)(O)[C@H]3[C@H](O[C@@H]4O[C@H](CO)[C@@H](O)[C@H](O)[C@H]4O)OC=C[C@H]32)cc1OC`, the Activity is 849.5 pg/mL in the assay on PBMC [1]; 38.1 pg/mL in the assay with PBMC [2]; 27.2 pg/mL in the assay on PBMC [3]; <7.8 pg/mL in the assay on PBMC [4]; 12.6 pg/mL in the assay on PBMC [5]; <7.8 pg/mL in the assay on PBMC [6]. For the same compound, the outcome in the assay on PBMC [7], in the assay on PBMC [8], in the assay with PBMC [9], in the assay on PBMC [10], in the assay with PBMC [11] and in the assay on PBMC [12] was inactive.

For `CC(=O)OC[C@]12[C@H](OC(C)=O)[C@H](OC(C)=O)[C@@H]3[C@@H](OC(=O)c4ccccc4)[C@@]14O[C@@]3(C)COC(=O)c1cccnc1C(C)C(C)C(=O)O[C@@H]([C@H](OC(C)=O)[C@@H]2OC(=O)c1ccccc1)[C@]4(C)O` (stereo not given in full), the Activity in the assay with PBMC [1] is 463 pg/mL; with PBMC [2] it was 260.8 pg/mL; in the assay on PBMC [3], 17.3 pg/mL; in the assay on PBMC [4], <7.8 pg/mL; with PBMC [5] it was 26.7 pg/mL; with PBMC [6], <7.8 pg/mL. Moreover, the result in the assay with PBMC [7], with PBMC [8], in the assay on PBMC [9], in the assay on PBMC [10], with PBMC [11] and with PBMC [12] was inactive.

With `COc1cc(C(=O)O[C@@H]2C[C@](C)(O)[C@H]3[C@H](O[C@@H]4O[C@H](CO)[C@@H](O)[C@H](O)[C@H]4O)OC=C[C@H]32)ccc1O`, the Activity with PBMC [1], in the assay on PBMC [2], in the assay on PBMC [3], in the assay on PBMC [4], with PBMC [5] and in the assay with PBMC [6] was <7.8 pg/mL in each case. Further, the result with PBMC [7], in the assay with PBMC [8], in the assay on PBMC [9], with PBMC [10], in the assay with PBMC [11] and in the assay on PBMC [12] was inactive.

As to `CC1(C)[C@@H](O)CC[C@]2(C)[C@H]3CC=C4[C@@H]5C[C@@]6(C)C[C@H](OC6=O)[C@]5(C)CC[C@@]4(C)[C@]3(C)CC[C@@H]12` [3-EPIABRUSLACTONE A], the Activity in the assay with PBMC [1] is <7.8 pg/mL; in the assay on PBMC [2], 308.4 pg/mL; in the assay with PBMC [3] it was <7.8 pg/mL; in the assay on PBMC [4] it was <7.8 pg/mL; in the assay on PBMC [5], <7.8 pg/mL; in the assay with PBMC [6] it was <7.8 pg/mL. The outcome with PBMC [7], in the assay on PBMC [8], with PBMC [9], in the assay with PBMC [10], in the assay with PBMC [11] and in the assay on PBMC [12] was inactive.

In the case of `CC1(C)[C@H](O)CC[C@]2(C)[C@H]3CC=C4[C@@H]5C[C@@]6(C)C[C@H](OC6=O)[C@]5(C)CC[C@@]4(C)[C@]3(C)CC[C@@H]12` [ABRUSLACTONE A], the Activity with PBMC [1] was 22.5 pg/mL; in the assay with PBMC [2], 777.2 pg/mL; in the assay on PBMC [3], <7.8 pg/mL; with PBMC [4] it was 28.3 pg/mL; in the assay on PBMC [5] it was <7.8 pg/mL; in the assay with PBMC [6], 22.7 pg/mL. Besides, the outcome in the assay on PBMC [7], with PBMC [8], in the assay with PBMC [9], in the assay with PBMC [10], in the assay on PBMC [11] and with PBMC [12] was inactive.

Take `CC1(C)[C@@H](O)CC[C@]2(C)[C@H]3CC=C4[C@@H]5C[C@](C)(C(=O)O)C[C@H](O)[C@]5(C)CC[C@@]4(C)[C@]3(C)CC[C@@H]12` [MAYTENFOLIC ACID]: the Activity with PBMC [1] was 380 pg/mL; in the assay on PBMC [2], 76.1 pg/mL; in the assay on PBMC [3], <7.8 pg/mL; with PBMC [4], <7.8 pg/mL; in the assay with PBMC [5] it was <7.8 pg/mL; with PBMC [6], <7.8 pg/mL.

Values taken from ChEMBL document CHEMBL1148955, “Chemical constituents from the Colombian medicinal plant Maytenus laevis” (2004).
